# Results gathered from unrelated publications.
# Lines come from different studies, so protocols differ.
# Read-out: cell growth or viability
Structure (SMILES),cell line,test,conditions,endpoint,result
C=CC(=O)N1CCN(c2nc(=O)n(-c3c(C)ccnc3C(C)C)c3nc(-c4c(O)cccc4F)c(F)cc23)[C@@H](C)C1,NCI-H1573,ATP luminescence,,IC50,> 10 µM
Cc1c(C(=O)O)ccc2c3n(nc12)[C@@H]1[C@H](C3)N(CC2CC2)[C@@]2(C(=O)Nc3cc(Cl)ccc32)[C@H]1c1cccc(Cl)c1F,Rh18,resazurin,,GI50,0.005 µM
CO[C@]12C[C@@H](COC(=O)c3cncc(Br)c3)CN(C)[C@@H]1Cc1cn(C)c3cccc2c13,C6661,MTT,48 h,IC50,82.6 µM
C=C(F)C(=O)N1CCN(c2nc(OC[C@@H]3CCCN3C)nc3c2CCN(c2cccc4cccc(Cl)c24)C3)C[C@@H]1CC#N,NCI-H23,ATP luminescence,3D culture,IC50,0.0113 µM
Cc1noc2c1-c1ccccc1C(c1ccc(Cl)cc1)=N[C@H]2CC(N)=O,KG-1,ATP luminescence,72 h,IC50,0.52 µM
C=CC(=O)c1cccnc1Nc1cccc(C(F)(F)F)c1,NCI-H23,SRB,48 h,GI50,14.2 µM
COc1cc2nc(N3CCN(C(=O)C4COc5ccccc5O4)CC3)nc(N)c2cc1OC (stereo not drawn),C6661,MTT,48 h,IC50,54.3 µM
O=C(O)c1ccccc1Nc1cccc(C(F)(F)F)c1,NCI-H23,SRB,48 h,GI50,> 30 µM
C=CC(=O)NC1CCN(c2ncc3ncnc(Nc4ccc(Oc5ccc6c(c5)ncn6C)c(C)c4)c3n2)CC1,SW1573,,,EC50,0.079 µM
